Laboratory results reported in ChEMBL document CHEMBL3808393, “Discovery of Potent and Selective Agonists of δ Opioid Receptor by Revisiting the "Message-Address" Concept” (ACS Med Chem Lett, 2016).

Legend:
[1] = molecular target: T1, Mu-type opioid receptor (Homo sapiens, UniProt P35372); assay: Displacement of [3H]DAMGO from human MOR expressed in CHO cell membranes after 60 mins
[2] = molecular target: T2, Delta-type opioid receptor (Homo sapiens, UniProt P41143); assay: Displacement of [3H]DPDPE from human DOR expressed in CHO cell membranes at 1 uM after 60 mins
T2 sequence (P41143 whole entry): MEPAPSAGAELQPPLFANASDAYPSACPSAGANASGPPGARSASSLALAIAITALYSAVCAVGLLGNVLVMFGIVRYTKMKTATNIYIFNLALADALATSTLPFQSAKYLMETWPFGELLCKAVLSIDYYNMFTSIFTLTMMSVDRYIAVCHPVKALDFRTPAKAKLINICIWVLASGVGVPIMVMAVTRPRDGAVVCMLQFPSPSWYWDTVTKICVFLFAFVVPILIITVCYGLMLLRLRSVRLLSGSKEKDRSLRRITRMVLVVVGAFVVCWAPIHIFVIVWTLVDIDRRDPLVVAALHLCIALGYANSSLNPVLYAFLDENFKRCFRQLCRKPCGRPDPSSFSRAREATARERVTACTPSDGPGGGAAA
In short: (§1)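 Competitive radioligand inhibition binding. […] DOR used [3H]DPDPE on membranes of CHO cells expressing human DOR. KOR used [3H]U69593 on CHO cells expressing human KOR. […] Each compound was run three times, mean ± SEM.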

[3] = molecular target: T3, Kappa-type opioid receptor (Homo sapiens, UniProt P41145); assay: Displacement of [3H]U69593 from human KOR expressed in CHO cell membranes at 1 uM after 60 mins; in short: as §1
T3 sequence (P41145 whole entry): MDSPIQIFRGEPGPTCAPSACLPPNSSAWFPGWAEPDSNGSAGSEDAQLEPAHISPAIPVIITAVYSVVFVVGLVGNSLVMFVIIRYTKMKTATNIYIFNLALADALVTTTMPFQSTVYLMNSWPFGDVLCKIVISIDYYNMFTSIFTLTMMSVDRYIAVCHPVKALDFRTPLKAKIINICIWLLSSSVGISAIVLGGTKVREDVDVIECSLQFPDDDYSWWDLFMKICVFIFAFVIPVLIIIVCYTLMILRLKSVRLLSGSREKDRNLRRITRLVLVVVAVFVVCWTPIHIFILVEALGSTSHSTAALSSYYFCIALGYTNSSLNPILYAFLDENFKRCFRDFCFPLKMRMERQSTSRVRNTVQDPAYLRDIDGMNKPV

[4] = molecular target: T3, Kappa-type opioid receptor; assay: Displacement of [3H]U69593 from human KOR expressed in CHO cell membranes after 60 mins
[5] = molecular target: T2, Delta-type opioid receptor; assay: Displacement of [3H]DPDPE from human DOR expressed in CHO cell membranes after 60 mins
[6] = molecular target: T2, Delta-type opioid receptor; assay: Agonist activity at human DOR expressed in CHO cell membranes after 60 mins by [35S]GTP-gamma-S binding assay
In short: (§2)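 Receptor activation by standard [35S]GTP-γ-S binding. Each compound was assayed three times and reported as mean ± SEM.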

[7] = molecular target: T3, Kappa-type opioid receptor; assay: Agonist activity at human KOR expressed in CHO cell membranes after 60 mins by [35S]GTP-gamma-S binding assay; in short: as §2
[8] = molecular target: T1, Mu-type opioid receptor; assay: Displacement of [3H]DAMGO from human MOR expressed in CHO cell membranes at 1 uM after 60 mins
[9] = molecular target: T1, Mu-type opioid receptor; assay: Agonist activity at human MOR expressed in CHO cell membranes after 60 mins by [35S]GTP-gamma-S binding assay
In short: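 [35S]GTP-γ-S binding read-out of G-protein activation. Each compound assayed three times, with values given as mean ± standard error of the mean.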

T1 sequence (P35372 whole entry): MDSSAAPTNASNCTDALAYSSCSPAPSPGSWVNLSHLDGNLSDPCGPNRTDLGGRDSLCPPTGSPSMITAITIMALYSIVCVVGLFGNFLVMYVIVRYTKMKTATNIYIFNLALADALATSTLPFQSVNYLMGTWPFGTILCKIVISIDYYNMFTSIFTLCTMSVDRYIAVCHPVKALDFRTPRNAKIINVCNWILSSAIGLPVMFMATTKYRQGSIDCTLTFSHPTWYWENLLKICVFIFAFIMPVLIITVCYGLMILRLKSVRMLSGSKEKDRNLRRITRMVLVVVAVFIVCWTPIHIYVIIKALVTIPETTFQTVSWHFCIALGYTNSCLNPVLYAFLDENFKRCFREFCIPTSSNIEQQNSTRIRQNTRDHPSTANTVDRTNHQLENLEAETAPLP

Row | SMILES | Ki [1] [µM] | Ki [5] [µM] | Ki [4] [µM] | other results
1 | COc1cccc([C@@]2(O)c3ccc(-c4ccccc4C)cc3CC[C@@H]2CN(C)C)c1 | > 10 | – | – | inhibition [2]: 13%; inhibition [3]: 16.2%
2 | COc1ccccc1-c1ccc2c(c1)CCC(CN(C)C)C2(O)c1cccc(O)c1 (single isomer, unassigned; (+)) | – | > 10 | – | Ki ([1]; cho): > 10 µM; Ki ([4]; cho): > 10 µM
3 | CN(C)C[C@H]1CCc2cc(-c3ccccc3Cl)ccc2[C@]1(O)c1cccc(O)c1 | > 10 | 0.16 | > 10 | EC50 [6]: 0.95 µM; Emax [6]: 216%
4 | COc1cccc(-c2ccc3c(c2)CC[C@H](CN(C)C)[C@@]3(O)c2cccc(OC)c2)c1 | > 10 | > 10 | > 10 | –
5 | CN(C)C[C@H]1CCc2cc(-c3ccc(Cl)cc3)ccc2[C@]1(O)c1cccc(O)c1 | > 10 | – | – | inhibition [2]: 17%; inhibition [3]: 8.9%
6 | COc1ccccc1-c1ccc2c(c1)CCC(CN(C)C)C2(O)c1cccc(O)c1 (single isomer, unassigned; (-)) [listing 1 of 2 here] | – | – | – | Emax [6]: 205%
7 | Cc1ccccc1-c1ccc2c(c1)CC[C@H](CN(C)C)[C@@]2(O)c1cccc(O)c1 | > 10 | 0.14 | > 10 | EC50 [6]: 0.49 µM; Emax [6]: 199%
8 | CN(C)C[C@H]1CCc2cc(-c3ccc(Cl)c(Cl)c3)ccc2[C@]1(O)c1cccc(O)c1 | > 10 | > 10 | > 10 | –
9 | COc1cccc([C@@]2(O)c3ccc(-c4ccc(C(F)(F)F)cc4)cc3CC[C@@H]2CN(C)C)c1 | > 10 | > 10 | > 10 | –
10 | CN(C)C[C@H]1CCc2cc(-c3ccccc3C(F)(F)F)ccc2[C@]1(O)c1cccc(O)c1 | > 10 | 0.065 | > 10 | EC50 [6]: 0.9 µM; Emax [6]: 217%
11 | CN(C)C[C@H]1CCc2cc(-c3ccc(C(F)(F)F)cc3)ccc2[C@]1(O)c1cccc(O)c1 | > 10 | > 10 | > 10 | –
12 | COc1ccc(-c2ccc3c(c2)CC[C@H](CN(C)C)[C@@]3(O)c2cccc(O)c2)cc1 | > 10 | – | > 10 | inhibition [2]: 32%
13 | COc1ccccc1-c1ccc2c(c1)CC[C@H](CN(C)C)[C@@]2(O)c1cccc(O)c1 | > 10 | 0.0047 | – | EC50 [6]: 0.0093 µM; Emax [6]: 230%; inhibition [3]: 17.7%
14 | COc1cccc([C@@]2(O)c3ccc(-c4ccc(Cl)c(Cl)c4)cc3CC[C@@H]2CN(C)C)c1 | > 10 | > 10 | > 10 | –
15 | CN(C)C[C@H]1CCc2cc(-c3ccccc3OC(F)(F)F)ccc2[C@]1(O)c1cccc(O)c1 | > 10 | 0.26 | > 10 | EC50 [6]: 1 µM; Emax [6]: 215%
16 | COc1ccccc1-c1ccc2c(c1)CCC(CN(C)C)C2(O)c1cccc(O)c1 (single isomer, unassigned; (-)) [listing 2 of 2 here] | > 10 | 0.0027 | > 10 | EC50 [6]: 0.0026 µM
17 | COc1cccc([C@@]2(O)c3ccc(-c4ccccc4OC)cc3CC[C@@H]2CN(C)C)c1 | > 10 | – | > 10 | inhibition [2]: 37.9%
18 | COc1cccc(-c2ccc3c(c2)CC[C@H](CN(C)C)[C@@]3(O)c2cccc(O)c2)c1 | > 10 | – | – | inhibition [2]: 43%; inhibition [3]: 15%
19 | COc1cccc([C@@]2(O)c3ccc(-c4ccc(Cl)cc4)cc3CC[C@@H]2CN(C)C)c1 | > 10 | > 10 | > 10 | –
20 | CN(C)C[C@H]1CCc2cc(-c3ccccc3)ccc2[C@]1(O)c1cccc(O)c1 | – | – | 0.14 | EC50 [7]: 0.58 µM; Emax [7]: 187%; inhibition [2]: 22%; inhibition [8]: 20%
21 | CN(C)C[C@H]1CCCC[C@]1(O)c1cccc(O)c1 (racemic) [O-DESMETHYL TRAMADOL] | – | > 10 | > 10 | Emax [9]: 220%
22 | COc1cccc([C@@]2(O)c3ccc(-c4ccccc4)cc3CC[C@@H]2CN(C)C)c1 | > 10 | > 10 | – | inhibition [3]: 37%
23 | CN(C)C[C@H]1CCc2cc(-c3ccccc3F)ccc2[C@]1(O)c1cccc(O)c1 | > 10 | 0.72 | > 10 | EC50 [6]: 1.6 µM; Emax [6]: 172%
24 | COc1ccc(-c2ccc3c(c2)CC[C@H](CN(C)C)[C@@]3(O)c2cccc(OC)c2)cc1 | > 10 | > 10 | > 10 | –
25 | COc1cccc([C@@]2(O)CCCC[C@@H]2CN(C)C)c1 (racemic) [(R,R)-TRAMADOL] | – | > 10 | > 10 | inhibition [8]: 9.6%
